Laboratory results: paper PMC6226115 (Clinical and Translational Science, 2018)
“And” between values parts separate entries of the source, which are not always exact repeats. Equal values may be shown once. Marks after values point to notes of the source that are not given here.

Assays:
human GlyT2 = biological target: T1, human GlyT2 (Homo sapiens, UniProt Q9Y345); assay: Inhibition of [3H]-glycine uptake in HEK cells overexpressing human GlyT2; type: cell-based
T1 sequence (Q9Y345 1-797): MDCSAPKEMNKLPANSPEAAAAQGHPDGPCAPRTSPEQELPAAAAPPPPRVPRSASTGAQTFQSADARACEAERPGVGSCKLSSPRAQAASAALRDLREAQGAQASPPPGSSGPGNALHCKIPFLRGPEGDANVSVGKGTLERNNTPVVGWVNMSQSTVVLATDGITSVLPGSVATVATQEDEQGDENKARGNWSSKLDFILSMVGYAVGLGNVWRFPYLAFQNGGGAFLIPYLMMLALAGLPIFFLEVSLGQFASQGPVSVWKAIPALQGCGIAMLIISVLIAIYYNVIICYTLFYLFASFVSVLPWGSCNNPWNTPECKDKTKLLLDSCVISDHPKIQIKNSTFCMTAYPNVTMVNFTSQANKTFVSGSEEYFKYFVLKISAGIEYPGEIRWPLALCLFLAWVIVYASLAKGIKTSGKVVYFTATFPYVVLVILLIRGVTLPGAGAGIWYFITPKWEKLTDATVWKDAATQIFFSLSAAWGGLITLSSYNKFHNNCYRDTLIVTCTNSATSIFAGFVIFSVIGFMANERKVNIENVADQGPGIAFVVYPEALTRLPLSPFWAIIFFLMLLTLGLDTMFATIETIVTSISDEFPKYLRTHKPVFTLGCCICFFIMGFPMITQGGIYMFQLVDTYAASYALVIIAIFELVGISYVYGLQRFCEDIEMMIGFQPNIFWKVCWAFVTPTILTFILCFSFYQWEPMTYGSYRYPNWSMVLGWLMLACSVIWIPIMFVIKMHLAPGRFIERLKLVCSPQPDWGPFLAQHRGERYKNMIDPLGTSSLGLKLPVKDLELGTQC
Method in brief: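 HEK cells overexpressing human GlyT2 were grown on scintillating microplates and incubated 20 min with inhibitor at 0.9–3000 nM in HBSS containing 5 mM alanine. Uptake was started with 250 nM [3H]glycine (0.0125 mCi/mL), and counting ran immediately over 57 min. IC50 came from a four-parameter log(inhibitor)-response fit.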

[1] = previously observed; cited from earlier work
[2] = Compound levels in rat plasma and CSF; type: in vivo; settings: plasma, po
Method in brief: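 Adult male Wistar rats (200–220 g) were given a single oral dose of 0.2, 0.6 or 2 mg/kg in 0.5% Natrosol with 0.01% Tween-80 (n = 8 per group). At 90 min, under s.c. inactin/ketavet anaesthesia, blood and cisterna magna CSF were taken. Plasma was stored at −20°C and CSF at −70°C. Drug was measured by HPLC-MS/MS, and CSF/plasma ratio was derived.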

[3] = tested on: glycine levels in the rat cerebrospinal fluid (CSF); assay: Glycine in rat CSF after single oral dose; type: in vivo; settings: 90 min
Method in brief: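 Male Wistar rats were acclimatised 1 h in the test room, then dosed orally once with vehicle (0.5% Natrosol, 0.01% Tween-80) or 0.2, 0.6 or 2 mg/kg (n = 8 each). After 90 min, CSF was drawn by cisterna magna puncture under anaesthesia and frozen at −70°C. Glycine was quantified by LC-MS/MS. Data are mean ± SEM, compared with vehicle by one-way ANOVA with Dunnett's test.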

glycine in CSF = assay: Phase I pharmacodynamics: glycine in CSF; type: in vivo, human; settings: for E 14, increase in glycine in CSF from baseline at 14 hours: 14 h after first dose; for E 14, increase in glycine in CSF from baseline at 14 hours / E max, maximum increase in glycine in CSF from baseline / Ratio of AUECdiff, 0–14 (glycine in CSF) / E 312, increase in glycine in CSF from baseline at 312 hours: mean (SD); for E max, maximum increase in glycine in CSF from baseline / Ratio of AUECdiff, 0–14 (glycine in CSF): after first dose; for E 312, increase in glycine in CSF from baseline at 312 hours: before last dose (steady state trough)
Method in brief: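 Healthy male volunteers took 5, 10, 25 or 50 mg orally each morning for 14 days in sequential ascending groups. CSF was drawn by lumbar catheter: three predose samples ~30 min apart, then hourly to 14 h after the first dose. A single lumbar puncture was taken before the day-14 dose. Glycine was measured by validated HPLC-MS/MS as its Marfey's derivative and expressed as % change from baseline (mean of three predose values).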

[4] = Phase I pharmacokinetics in plasma and CSF, multiple dosing over 14 days; type: in vivo, human; settings: for AUC0–14: after first dose, geometric mean (% gCV); for Tmax / Cmax: male, human, po
Method in brief: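 Healthy males received 5–50 mg orally once daily for 14 days. CSF was collected hourly via lumbar catheter for 14 h after dose 1 and by puncture before the last dose. Plasma was sampled hourly on days 1 and 14, every 24 h on days 2–4 and every 48 h on days 6–12. Drug was measured by validated HPLC-MS/MS with noncompartmental analysis. Steady state was judged from trough plasma concentrations (days 2–14) using pairwise 95% CIs.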

In the case of `C[C@@H](Oc1ccc(S(C)(=O)=O)cc1C(=O)N1C[C@@H]2C[C@]2(c2cc(C(F)(F)F)on2)C1)C(F)(F)F` [BI 425809], the IC50 (human GlyT2) is listed as > 10 µM, the “Attainment of steady state after administration” value [1] is listed as ≤ 8 days and the Half-life [1] is listed as ~ 40 hours. For the same molecule, the concentration at 90 min ([2]; 0.2 mg/kg) was 79 nM, the concentration at 90 min ([2]; 0.6 mg/kg) was 217 nM and the concentration at 90 min ([2]; 2 mg/kg) was 723 nM. The “Increase of glycine CSF levels relative to vehicle” value ([3]; 0.2 mg/kg single oral dose, not significant) was 30%, the “Increase of glycine CSF levels relative to vehicle” value ([3]; 0.6 mg/kg single oral dose, P < 0.05) was 61% and the “Increase of glycine CSF levels relative to vehicle” value ([3]; 2 mg/kg single oral dose, P < 0.01) was 78%. For the same molecule, the “E 14, increase in glycine in CSF from baseline at 14 hours” value (shortened to “E 14, increase in glycine in CSF”) (glycine in CSF; 5 mg, N = 6) was 18.0 (32.1) %, the “E max, maximum increase in glycine in CSF from baseline” value (shortened to “E max, maximum increase in glycine”) (glycine in CSF; 5 mg, N = 6) was 35.3 (26.4) % and the “Ratio of AUECdiff, 0–14 (glycine in CSF)” value (glycine in CSF; 5 mg, N = 6) was 16.0 (17.4) %. The “E 312, increase in glycine in CSF from baseline at 312 hours” value (“E 312, increase in glycine in CSF” below) (glycine in CSF; 10 mg once daily, N = 4) was 57% and 57.0 (48.3) %, the “E 14, increase in glycine in CSF” value (glycine in CSF; 10 mg, N = 6) was 39.8 (14.5) % and the “E max, maximum increase in glycine” value (glycine in CSF; 10 mg, N = 6) was 62.3 (15.3) %. The “Ratio of AUECdiff, 0–14 (glycine in CSF)” value (glycine in CSF; 10 mg, N = 6) was 37.0 (12.1) %, the “E 312, increase in glycine in CSF” value (glycine in CSF; 25 mg once daily, N = 6) was 38% and 37.9 (45.8) % and the “E 14, increase in glycine in CSF” value (glycine in CSF; 25 mg, N = 6) was 60.9 (60.7) %. The “Ratio of AUECdiff, 0–14 (glycine in CSF)” value (glycine in CSF; 25 mg, N = 6) was 53.0 (30.5) %, the “E max, maximum increase in glycine” value (glycine in CSF; 25 mg, N = 8) was 136 (107) % and the “E 312, increase in glycine in CSF” value (glycine in CSF; 50 mg once daily, N = 5) was 123% and 123 (52.5) %. The “E 14, increase in glycine in CSF” value (glycine in CSF; 50 mg, N = 5) was 50.6 (33.8) %, the “E max, maximum increase in glycine” value (glycine in CSF; 50 mg, N = 5) was 91.9 (89.9) % and the “Ratio of AUECdiff, 0–14 (glycine in CSF)” value (glycine in CSF; 50 mg, N = 5) was 47.0 (35.3) %. For the same molecule, the “Time at which CSF glycine levels reached their maximum” value (glycine in CSF; healthy volunteers, single oral doses, over dose groups) was 6 to 10 h, the AUC0–14 ([4]; CSF, 5 mg oral, n = 6) was 0.0299 µM·h and the AUC0–14 ([4]; CSF, 10 mg oral, n = 6) was 0.0598 µM·h. For the same molecule, the “AUC0–14” value ([4]; CSF, 25 mg oral, n = 6) was 124.0 (27.2) ^e nM, the AUC0–14 ([4]; CSF, 50 mg oral, n = 5) was 0.26 µM·h and the “Steady state achieved by” value ([4]; healthy volunteers, once daily dosing, trough plasma concentrations) was ≤ 6 days. It also gave a Tmax ([4]; CSF) of 5 to 8 h, a Cmax ([4]; CSF, 5 mg) of 2.9 nM and a Tmax ([4]; CSF, 5 mg) of 8 h. The Cmax ([4]; CSF, 10 mg) was 5.6 nM, the Tmax ([4]; CSF, 10 mg) was 5.5 h and the Cmax ([4]; CSF, 25 mg) was 12.2 nM. The Tmax ([4]; CSF, 25 mg) was 6.1 h, the Cmax ([4]; CSF, 50 mg) was 25 nM and the Tmax ([4]; CSF, 50 mg) was 8.1 h. It also gave a Tmax ([4]; plasma) of 3 to 5 h, a Cmax ([4]; plasma, 5 mg) of 42.3 nM and a Tmax ([4]; plasma, 5 mg) of 5 h. It also gave a Cmax ([4]; plasma, 10 mg) of 85.6 nM, a Tmax ([4]; plasma, 10 mg) of 4.5 h and a Cmax ([4]; plasma, 25 mg) of 176 nM. The Tmax ([4]; plasma, 25 mg) was 3 h, the Cmax ([4]; plasma, 50 mg) was 328 nM and the Tmax ([4]; plasma, 50 mg) was 5 h. The AUC0–14 ([4]; plasma, 5 mg oral, n = 6) was 0.421 µM·h, the AUC0–14 ([4]; plasma, 10 mg oral, n = 6) was 0.829 µM·h and the “AUC0–14” value ([4]; plasma, 25 mg oral, n = 7) was 1,840 (24.2) ^d nM. It also gave an AUC0–14 ([4]; plasma, 50 mg oral, n = 5) of 3.3 µM·h.
